Measurements as given in ChEMBL document CHEMBL3244308, “Potential antitumor agents. 22. Latentiated congeners of the 4'-(9-acridinylamino)methanesulfonanilides” (J Med Chem, 1977).

Experiments:
L1210 [1] = experiment: Antitumor activity against mouse L1210 cells subcutaneously xenografted in ip dosed C3H/DBA2 F1 hybrid mouse assessed as increase in host lifespan administered daily for 5 days starting 24 hrs post-tumor implantation; assay type: functional
Method in brief: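 10⁵ L1210 cells implanted sc above the right axilla into 18.5-22.5-g C3H/DBA2 F1 mice. Daily ip dosing for 5 days from 24 h after implant, as water-soluble salts or as homogenized suspensions in aqueous methylcellulose. Groups of six mice. Increase in life span (T/C% − 100) at the optimum dose (maximal life-span increase, mg/kg/day); 50-day survivors counted.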

L1210 [2] = experiment: Antitumor activity against mouse L1210 cells intraperitoneally xenografted in ip dosed C3H/DBA2 F1 hybrid mouse assessed as increase in host lifespan administered daily for 5 days starting 24 hrs post-tumor implantation; assay type: functional
Method in brief: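 10⁵ L1210 cells implanted ip into 18.5-22.5-g C3H/DBA2 F1 mice. Daily ip treatment for 5 days from 24 h after implant, as water-soluble salts (methanesulfonate or hydrochloride) or as homogenized suspensions in aqueous methylcellulose. Groups of six mice. Read-out is increase in life span (T/C% − 100) at the optimum dose (maximal life-span increase, mg/kg/day); 50-day survivors counted.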

Mus musculus = experiment: Toxicity in ip dosed mouse assessed as optimum dose that providing maximum increase in life span administered qd for 1 to 5 days; assay type: organism-based; conditions: in vivo
Method in brief: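 Mice were C3H/DBA2 F1 hybrids weighing 18.5-22.5 g. L1210 cells (10^5) were implanted ip or sc above the right axilla. Daily ip treatment began 24 h later and continued for 5 days (dq 1-5), given in water or as a homogenized suspension in aqueous methylcellulose. The optimum dose (mg/kg/day) is the one giving maximum life-span increase (T/C% - 100). Groups were six mice; 50-day survivors were counted.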

[3] = Lipophilic-hydrophilic balance, Rm of the compound by reversed-phase partition chromatography; assay type: physicochemical

Structure (SMILES) | ILS (L1210 [1]) | ILS (L1210 [2]) | Activity (Mus musculus) | Rm [3]
CCCCCCCCCCCCCCCCCC(=O)N(c1ccc(Nc2c3ccccc3nc3cc(NC(C)=O)ccc23)cc1)S(C)(=O)=O | 39% | 68% | 450 mg/kg | 0.87
CCCCC(=O)N(c1ccc(Nc2c3ccccc3nc3cc([N+](=O)[O-])ccc23)cc1)S(C)(=O)=O | 57% | 91% | 26 mg/kg | 0.32
CC(=O)N(c1ccc(Nc2c3ccccc3nc3cc([N+](=O)[O-])ccc23)cc1)S(C)(=O)=O | 61% | 138% | 50 mg/kg | -0.08
CCC(=O)N(c1ccc(Nc2c3ccccc3nc3cc([N+](=O)[O-])ccc23)cc1)S(C)(=O)=O | 57% | 162% | 50 mg/kg | 0.13
CCCCCC(=O)N(c1ccc(Nc2c3ccccc3nc3cc([N+](=O)[O-])ccc23)cc1)S(C)(=O)=O | 39% | 57% | 5 mg/kg | 0.41
CS(=O)(=O)Nc1ccc(Nc2c3ccccc3nc3cc([N+](=O)[O-])ccc23)cc1 | 43% | 123% | 25 mg/kg | -0.07
COc1cc(NS(C)(=O)=O)ccc1Nc1c2ccccc2nc2c(C)cccc12 | 47% | 111% | 6 mg/kg | 0.11
CCCCCCC(=O)N(c1ccc(Nc2c3ccccc3nc3cc([N+](=O)[O-])ccc23)cc1)S(C)(=O)=O | 41% | 48% | 9 mg/kg | 0.5
CCCCCCCC(=O)N(c1ccc(Nc2c3ccccc3nc3cc([N+](=O)[O-])ccc23)cc1)S(C)(=O)=O | 47% | 62% | 10 mg/kg | 0.61
CC(=O)Nc1ccc2c(Nc3ccc(N(C(C)=O)S(C)(=O)=O)cc3)c3ccccc3nc2c1.Cl | 43% | 118% | 28 mg/kg | -0.19
CCC(=O)N(c1ccc(Nc2c3ccccc3nc3cc(NC(C)=O)ccc23)cc1)S(C)(=O)=O.Cl | 88% | 135% | 40 mg/kg | 0
CCC(=O)N(c1ccc(Nc2c3ccccc3nc3ccccc23)cc1)S(C)(=O)=O.Cl | 56% | 88% | 300 mg/kg | 0.07
CCCCC(=O)N(c1ccc(Nc2c3ccccc3nc3ccccc23)cc1)S(C)(=O)=O.Cl | 28% | 68% | 400 mg/kg | 0.34
Br.CCCCCCC(=O)N(c1ccc(Nc2c3ccccc3nc3ccccc23)cc1)S(C)(=O)=O | 27% | 61% | 150 mg/kg | 0.54
COc1cc(N(C(C)=O)S(C)(=O)=O)ccc1Nc1c2ccccc2nc2ccccc12.Cl | 33% | 70% | 6 mg/kg | 0.05
CCCC(=O)N(c1ccc(Nc2c3ccccc3nc3cc(NC(C)=O)ccc23)cc1)S(C)(=O)=O.Cl | 62% | 98% | 50 mg/kg | 0.22
CCCCC(=O)N(c1ccc(Nc2c3ccccc3nc3cc(NC(C)=O)ccc23)cc1)S(C)(=O)=O.Cl | 63% | 89% | 80 mg/kg | 0.36
CCCCCC(=O)N(c1ccc(Nc2c3ccccc3nc3cc(NC(C)=O)ccc23)cc1)S(C)(=O)=O.Cl | 43% | 81% | 42 mg/kg | 0.51

Structure (SMILES) | ILS (L1210 [1]) | ILS (L1210 [2]) | Activity (Mus musculus) | Rm [3]
Br.CCCCCCC(=O)N(c1ccc(Nc2c3ccccc3nc3cc(NC(C)=O)ccc23)cc1)S(C)(=O)=O | 47% | 71% | 14 mg/kg | 0.63
Br.CCCCCCCC(=O)N(c1ccc(Nc2c3ccccc3nc3cc(NC(C)=O)ccc23)cc1)S(C)(=O)=O | 45% | 83% | 22 mg/kg | 0.69
Br.CCCCCCCCC(=O)N(c1ccc(Nc2c3ccccc3nc3cc(NC(C)=O)ccc23)cc1)S(C)(=O)=O | 83% | 143% | 45 mg/kg | 0.72
Br.CCCCCCCCCC(=O)N(c1ccc(Nc2c3ccccc3nc3cc(NC(C)=O)ccc23)cc1)S(C)(=O)=O | 65% | 98% | 50 mg/kg | 0.76
Br.CCCCCCCCCCC(=O)N(c1ccc(Nc2c3ccccc3nc3cc(NC(C)=O)ccc23)cc1)S(C)(=O)=O | 39% | 64% | 30 mg/kg | 0.79
Br.CCCCCCCCCCCC(=O)N(c1ccc(Nc2c3ccccc3nc3cc(NC(C)=O)ccc23)cc1)S(C)(=O)=O | 41% | 72% | 30 mg/kg | 0.81
CC(=O)Nc1ccc2c(Nc3ccc(N(C(=O)C(C)C)S(C)(=O)=O)cc3)c3ccccc3nc2c1.Cl | 57% | 93% | 50 mg/kg | 0.29
CCC(C)C(=O)N(c1ccc(Nc2c3ccccc3nc3cc(NC(C)=O)ccc23)cc1)S(C)(=O)=O.Cl (centres undefined) | 31% | 68% | 50 mg/kg | 0.38
COC(=O)N(c1ccc(Nc2c3ccccc3nc3ccccc23)cc1)S(C)(=O)=O.Cl | 36% | 67% | 250 mg/kg | 0.07
CCCCC(=O)N(c1ccc(Nc2c3ccccc3nc3cc(N)ccc23)cc1)S(C)(=O)=O.Cl | – | 61% | 1 mg/kg | 0.31
CCCCCC(=O)N(c1ccc(Nc2c3ccccc3nc3cc(N)ccc23)cc1)S(C)(=O)=O.Cl | – | 46% | 2 mg/kg | 0.43
CCCCCCC(=O)N(c1ccc(Nc2c3ccccc3nc3cc(N)ccc23)cc1)S(C)(=O)=O.Cl | – | 31% | 2 mg/kg | 0.51
CCCCCCCC(=O)N(c1ccc(Nc2c3ccccc3nc3cc(N)ccc23)cc1)S(C)(=O)=O.Cl | – | 119% | 2.5 mg/kg | 0.57
CCCCCCCCC(=O)N(c1ccc(Nc2c3ccccc3nc3cc(N)ccc23)cc1)S(C)(=O)=O.Cl | – | 64% | 2.5 mg/kg | 0.59
CCN(CC)/N=N/c1ccc2c(Nc3ccc(NS(C)(=O)=O)cc3)c3ccccc3nc2c1.CS(=O)(=O)O | 28% | 96% | 25 mg/kg | –
CC(=O)Nc1ccc2c(Nc3ccc(NS(C)(=O)=O)cc3)c3ccccc3nc2c1 | 33% | 114% | 13 mg/kg | -0.12
CS(=O)(=O)Nc1ccc(Nc2c3ccccc3nc3ccccc23)cc1 | 28% | 107% | 45 mg/kg | 0
